# Bioassay records deposited in PubChem BioAssay by several laboratories.
# TAAR1 antagonist: antagonists of human TAAR1. AID 624466. CHO RD-HGA16 TAAR1, Fluo-8 calcium fluorescence, antagonist. inhibition, % at 3 µM. hit rate 1.5% among 360,000;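 active = inhibition above a per-plate cutoff, the mean inhibition of test compounds on that plate plus 3 SD, cut at about 49% in these data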
# Target sequence (Q96RJ0 whole entry, looked up): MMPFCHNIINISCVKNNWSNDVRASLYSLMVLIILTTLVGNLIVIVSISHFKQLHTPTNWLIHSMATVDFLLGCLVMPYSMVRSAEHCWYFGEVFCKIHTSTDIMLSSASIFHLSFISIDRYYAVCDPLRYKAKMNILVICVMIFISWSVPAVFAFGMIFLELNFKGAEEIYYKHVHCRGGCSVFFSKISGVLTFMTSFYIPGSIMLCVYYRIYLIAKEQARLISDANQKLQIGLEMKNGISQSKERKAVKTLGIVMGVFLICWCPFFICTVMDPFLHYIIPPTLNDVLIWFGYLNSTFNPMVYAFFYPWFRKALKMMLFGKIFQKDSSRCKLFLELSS
#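 Test system: RD-HGA16 CHO cells with stable hTAAR1 and Gα16 / Probe or stimulus: EC80 β-phenethylamine stimulus / Times: seeding 17-24 h prior, 75-min 37 °C, 30-min RT dye loading / Detection: Fluo-8 calcium-sensitive fluorescence / Read-out basis: % inhibition scaled between DMSO and EC80 PEA controls / Repeats: singlicate, one well per test compound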
# MC4R antag cAMP: human MC4R antagonism in cAMP assay; P32245; AID 540295; MC4R-expressing cells, MTII-stimulated cAMP, LANCE TR-FRET; hit rate 0.48% among 360,000; inhibition, % at 6.5 µM;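 active = inhibition above its plate's cutoff, the mean of tested wells on that plate plus 3 SD, cut at about 29% in these data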
# Target sequence (P32245 whole entry, looked up): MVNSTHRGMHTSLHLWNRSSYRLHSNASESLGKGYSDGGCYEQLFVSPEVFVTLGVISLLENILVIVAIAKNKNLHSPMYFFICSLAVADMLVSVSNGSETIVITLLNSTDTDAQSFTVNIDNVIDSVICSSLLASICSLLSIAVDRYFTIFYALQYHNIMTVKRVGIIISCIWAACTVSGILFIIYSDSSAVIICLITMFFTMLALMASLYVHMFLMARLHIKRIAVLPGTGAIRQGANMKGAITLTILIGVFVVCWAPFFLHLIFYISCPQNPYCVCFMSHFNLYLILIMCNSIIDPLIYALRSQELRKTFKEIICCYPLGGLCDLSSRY
#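 Test system: U2OS cells stably expressing human melanocortin 4 receptor (MC4R); also added: Melanotan II challenge; compound: 6.5 µM single dose; timing: 30-min compound preincubation, 1-h Melanotan II challenge, 1-h detection, room temperature; signal: Eu-cAMP/anti-cAMP TR-FRET, emission 671 nm; repeats: one well per compound, no replicates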
# MC4R ag barr: activates human MC4R beta-arrestin recruitment | P32245 | U2OS MC4R beta-arrestin complementation, luminescence; percent of melanotan II response, DMSO zero | activation, % at 8.9 µM | hit rate 0.98% among 360,000;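 active = activation above a per-plate cutoff, the mean activation of sample wells on that plate plus 3 SD, cut at about 8% in these data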
# m5-HT2A agonist: agonists of mouse serotonin 5-HT2A receptor (HTR2A); hit rate 0.66% among 360,000; activation, % at 7.6 µM; CHO-K1 mHTR2A beta-arrestin complementation, luminescence; percent of 30 µM serotonin response;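 active = activation above a run cutoff, the mean activation of all tested compounds plus 3 SD, cut at about 14% in these data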
# TAAR1 agonist: agonists of human TAAR1. Q96RJ0. AID 624467. hit rate 0.99% among 360,000. CHO RD-HGA16 TAAR1, Fluo-8 calcium fluorescence; vehicle wells 0%, saturating PEA agonist 100%. activation, % at 3 µM;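 active = activation above the mean activation of all test compounds in the run plus 3 SD, cut at about 38% in these data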
#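 Assay system – CHO-derived RD-HGA16 cells with stable Gα16 and human TAAR1 · Compound dosing – one-point dosing at 3 µM (nominal) · Incubation – 17-24 h seeding, 75 min 37 °C dye, 30 min RT · Measured by – kinetic Fluo-8 calcium fluorescence · Control set – DMSO vehicle as 0%, PEA at EC100 as 100% · Repeats – single well for each compound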
# B2AR ag: agonists of human beta-2 adrenergic receptor inducing internalization; AID 504454; hit rate 0.43% among 340,000; response, % (concentration not given with the values); Am2.2-beta2AR cells, FAP receptor internalization, flow cytometry; P07550;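 active = response above a set limit, near 3 SD of response in nonfluorescent compounds, cut at about 42% in these data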
# MC4R barr conf: human MC4R beta-arrestin agonism confirmation | shares compounds with MC4R ag barr | U2OS MC4R beta-arrestin recruitment, luminescence; scaled DMSO 0%, Melanotan II 100% | activation, % at 8.9 µM | hit rate 31% among 2,400;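 active = mean activation across replicates above the hit cutoff set in the earlier primary screen, cut at about 8% in these data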
# MOR-DOR barr ag: activates mu-delta opioid heterodimer, MC4R agonist counter-screen; shares compounds with MC4R ag barr; U2OS PathHunter beta-arrestin, beta-gal luminescence; percent of deltorphin B response, DMSO zero; activation, % at 9.2 µM; hit rate 5.8% among 2,400; AID 602194;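 active = mean activation across replicates exceeds the hit threshold derived in the earlier primary screen, cut at about 18% in these data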
# Hits are given with their value; – = inactive; · = no result shown; ! = not confirmed by another sample. Hits are enriched below; roughly 4.3% of the tested compounds scored in any of these assays.
SMILES,TAAR1 antagonist,MC4R antag cAMP,MC4R ag barr,m5-HT2A agonist,TAAR1 agonist,B2AR ag,MC4R barr conf,MOR-DOR barr ag
CCOC(=O)C1CCN(C2=C(NS(=O)(=O)c3ccc(Cl)cc3)C(=O)c3ccccc3C2=O)CC1,–,–,–,–,–,–,·,·
CCOC(=O)Cc1csc2nc(-c3ccccc3)cn12,–,·,·,·,–,·,·,·
COc1ccc(C(=O)C(C)OC(=O)CCN2C(=O)C3CC=CCC3C2=O)cc1 (centres undefined),–,–,–,–,–,–,·,·
Cc1ccc(C(=O)Nc2ccc(N3CCOCC3)c3nonc23)cc1[N+](=O)[O-],–,–,11,–,–,–,–,–
CCOc1ccc(Cn2c3ccc(OC)cc3c3nc4ccccc4nc32)cc1,–,–,30,–,–,–,38,–
O=C(CSc1nnc(-c2cccs2)o1)N1CCOCC1,–,–,18,–,–,–,–,–
Cc1cc(OCCN2CCC(Cc3ccccc3)CC2)ccc1[N+](=O)[O-],–,–,14,–,–,–,–,–
CCc1ccc(NC(=O)C(=O)NCCN2CCN(S(C)(=O)=O)CC2)cc1,–,–,–,–,–,–,·,·
O=C(NC(=S)Nc1ccc(S(=O)(=O)N2CCCCC2)cc1)c1cccs1,–,–,13,–,–,–,–,–
COc1ccc(NC(=S)Nc2nc(CC(=O)Nc3ccccc3OC)cs2)cc1,–,–,–,–,–,–,·,·
C/C(=N/NC(=O)C1COc2ccccc2O1)c1ccc(Br)s1 (centres undefined),–,–,13,–,–,–,–,–
O=c1[nH]c(SCc2ccc(F)cc2Cl)nc2ccccc12,–,–,10,–,–,–,–,–
Cc1cc(-c2ccccc2)nc(Nc2nc3c(C)cccc3c(=O)[nH]2)n1,–,–,19,–,–,–,–,–
CCOc1ccc(CCN2C(=O)C(=O)N([C@@H](CC(C)C)CN3CCC[C@H]3CN3C(=O)C(=O)NC[C@@H]3Cc3ccccc3)C[C@@H]2Cc2ccc(O)cc2)cc1,–,·,·,–,–,·,·,·
CC(=O)C(c1ccccc1)C(c1ccccc1)C(C)[N+](=O)[O-] (centres undefined),–,–,21,–,–,–,–,–
O=C(Nc1ccc2c(c1)Cc1ccccc1-2)c1cc2ccccc2o1,–,–,13,–,–,–,–,–
CCc1c(C)sc(NC(=O)CC#N)c1C#N,·,–,–,–,·,–,·,·
C=CCn1c(SCC(=O)Nc2ncc(Cc3ccc(C)c(Cl)c3)s2)nnc1-c1ccncc1,–,–,30.5,–,–,–,15.7,–
CCCCCOc1ccc(/C(C)=N/NC2=NCCN2)cc1,–,–,–,–,–,–,·,·
CCOc1ccc(-c2cc(CCCC(=O)NCCc3ccc(OC)c(OC)c3OC)no2)cc1,–,–,24,–,–,–,–,–
O=C(/C=C(\Nc1cc(Cl)c(Cl)c(Cl)c1)c1ccccc1)c1ccccc1,–,·,·,·,–,·,·,·
Cc1ccc2nc(N3CCN(c4cccc(C)c4C)CC3)c3nnnn3c2c1,–,–,–,–,–,–,·,·
Cc1cccc(CN2CCN(C3CN(CCc4ccccc4)S(=O)(=O)C3)CC2)c1 (centres undefined),–,·,·,–,–,·,·,·
COc1cc2c(cc1NC(=O)Nc1ccc(F)cc1)oc1ccccc12,–,–,11,–,–,–,–,–
CC[C@@H]1C/C=C\Cc2ccccc2[C@@H](C(=O)C[C@H](O)CC(C)=O)OC1=O,–,–,–,–,–,–,·,·
SMILES,TAAR1 antagonist,MC4R antag cAMP,MC4R ag barr,m5-HT2A agonist,TAAR1 agonist,B2AR ag,MC4R barr conf,MOR-DOR barr ag
O=c1c2ccccc2nc(/C=C/c2ccc(O)cc2)n1CCc1ccccc1,–,–,15,–,–,–,–,–
O=C(NC1CCN(Cc2ccccc2)CC1)c1cc(S(=O)(=O)N2CCOCC2)ccc1Cl,–,–,–,–,–,–,·,·
CCC(C)c1ccc(NC(=O)NCCN2CCCCC2)cc1 (centres undefined),–,–,–,–,–,–,·,·
CCOc1ccc(C(=O)OCC(=O)Nc2ccc(SC(F)F)cc2)cc1OCC,–,–,19,–,–,–,–,–
Nc1cc2ccccc2cc1NS(=O)(=O)N1CCCCC1,–,·,·,·,–,·,·,·
CN1CCN(C(=O)c2cc3ccccc3cc2O)CC1,–,–,–,–,–,–,·,·
COc1ccc(F)cc1-c1cc(NC=O)c2ncc(-c3cccc(C(F)(F)F)c3)n2c1,–,–,10,–,–,·,–,–
CCN(C[C@H]1N[C@@](Cc2ccccc2)(C(=O)OC)[C@H]2C(=O)N(C)C(=O)[C@@H]12)S(=O)(=O)c1ccc(OC)cc1,–,–,–,–,–,–,·,·
CCCC(=O)Oc1ccccc1C1SCc2cc(C)c(C)cc2CS1,–,–,15.8,–,–,–,–,–
O=C(Nc1ccc2c(c1)OCO2)c1cc2n(n1)C(C(F)(F)F)CC(c1ccccc1)N2 (centres undefined),–,–,15,–,–,–,–,–
Cc1cccc(NC(=O)CSc2nc(COc3ccccc3)nc3ccccc23)c1C,–,–,20,–,–,–,–,–
CC(C)Cn1c(=S)[nH]c2cc(C(=O)NCc3ccccc3F)ccc2c1=O,–,–,14,–,–,–,–,–
CCOc1cc(NC(=O)c2ccco2)c(OCC)cc1NC(=O)c1cc(OC)c(OC)c(OC)c1,–,–,13,–,–,–,–,53
Cc1csc(Nc2ccc(C(=O)O)cc2)n1,–,–,–,–,–,–,·,·
COc1ccc(NC(=O)Nc2cc3oc4ccccc4c3cc2OC)cc1,–,–,–,–,–,–,·,·
CC1CCCC(C)N1C(=O)COC(=O)CCC(=O)c1ccc(F)cc1 (centres undefined),–,–,–,–,–,–,·,·
CCCCn1c(=O)[nH]c2nc3cc(NC(C)=O)ccc3nc2c1=O,–,–,–,–,–,–,·,·
CCNC(=O)N1C[C@H]2CON(C)[C@H]2C[C@H]1c1ccc(N2CCCCC2)cc1,–,·,·,·,–,·,·,·
CN1CCN(Cc2nc3ccccc3c(=O)n2Cc2nc(-c3ccc4ccccc4c3)cs2)CC1,–,–,9.7!,–,–,–,13,–
